From ChEMBL document CHEMBL1157145, “Cytotoxic activity of proflavine diureas: synthesis, antitumor, evaluation and DNA binding properties of 1',1''-(acridin-3,6-diyl)-3',3''-dialkyldiureas” (Bioorg Med Chem, 2008)
Active and inactive are the calls of the source. The calls are words filed in the database; no cut-off is given here.

Columns and labels:
[1] = system: HeLa; assay: Cell cycle arrest in human HeLa cells assessed as accumulation at G2/M phase at 7.80 uM after 24 hrs; assay type: functional
Procedure, shortened: (§1)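 Cells seeded at 8 · 10^5 per 60 mm dish, allowed to settle 24 h (37 °C, 5% CO2), then exposed to the drug for 24 or 48 h. Adherent plus floating cells (5 · 10^5) were fixed in cold 70% ethanol at −20 °C overnight, treated with RNase A (100 µg/mL) and stained with propidium iodide (20 µg/mL) in Vindelov's solution for 30 min at RT. Flow cytometry used 488 nm excitation, FL-2 at 585 ± 21 nm, and histograms were modelled for G0/G1, S and G2/M fractions.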

[2] = system: HCT-116; assay: Cell cycle arrest in human HCT116 cells assessed as accumulation at G2/M phase at 5.10 uM after 48 hrs; assay type: functional; procedure, shortened: as §1
[3] = system: HeLa; assay: Cell cycle arrest in human HeLa cells assessed as accumulation at S phase at 7.80 uM after 48 hrs; assay type: functional; procedure, shortened: as §1
[4] = system: HeLa; assay: Induction of apoptosis in human HeLa cells at 7.80 uM after 48 hrs; assay type: functional
Procedure, shortened: (§2)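 After 24 or 48 h of drug exposure, all cells were collected, combining trypsinised adherent cells with floating cells from the medium. Cells (1 × 10^6) were fixed in cold 70% ethanol overnight at −20 °C and stained with DAPI (10 µg/mL) for 30 min in the dark at RT. Under fluorescence microscopy, 300 cells per sample were scored, with condensed or fragmented nuclei counted as apoptotic.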

[5] = system: HeLa; assay: Cytotoxicity against human HeLa cells after 72 hrs by MTT assay; assay type: functional, cell-based
[6] = system: DNA; assay: Binding affinity to calf thymus DNA at 4 uM by fluorescence spectrophotometric titration; assay type: nucleic-acid assay; details: Bos taurus
Procedure, shortened: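 ctDNA sonicated in TE buffer, concentration taken from A260 and given in base pairs. Compound (4 µM) in 0.01 M Tris, pH 7.4, 25 °C titrated with ctDNA (0–55 µM bp) until spectra stopped changing. Excitation 424 nm, slit widths 10 nm; binding constant derived from the change in emission.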

[7] = system: HCT-116; assay: Antiproliferative activity against human HCT116 cells assessed as increase of floating cells in total cell population at 5.10 uM after 48 hrs; assay type: functional
Procedure, shortened: (§3)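 Cells seeded (8 · 10^5 per 60 mm dish), allowed to settle 24 h at 37 °C, 5% CO2, then treated with a single concentration for 24 or 48 h. Adherent and floating cells counted by Coulter counter. Total cell number given as % of untreated control; floating cells as % of total cell number.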

[8] = system: HeLa; assay: Cytotoxicity against human HeLa cells after 48 hrs by MTT assay; assay type: functional, cell-based
[9] = system: HeLa; assay: Cell cycle arrest in human HeLa cells assessed as accumulation at G0/G1 phase at 7.80 uM after 48 hrs; assay type: functional; procedure, shortened: as §1
[10] = system: HCT-116; assay: Induction of apoptosis in human HCT116 cells at 5.10 uM after 24 hrs; assay type: functional; procedure, shortened: as §2
[11] = system: HeLa; assay: Cell cycle arrest in human HeLa cells assessed as accumulation at S phase at 7.80 uM after 24 hrs; assay type: functional; procedure, shortened: as §1
[12] = system: HeLa; assay: Antiproliferative activity against human HeLa cells assessed as increase of floating cells in total cell population at 7.80 uM after 48 hrs; assay type: functional; procedure, shortened: as §3
[13] = system: HCT-116; assay: Induction of DNA fragmentation in human HCT116 cells after 48 hrs; assay type: functional, cell-based
Procedure, shortened: (§4)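 HCT-116 cells were treated for 24 or 48 h. Adherent and floating cells (5 × 10^5) were pooled, fixed in cold 70% ethanol and held overnight at −20 °C. Samples were treated with RNase A (100 µg/mL) and stained with propidium iodide (20 µg/mL) in Vindelov's solution for 30 min at RT. Flow cytometry used 488 nm excitation with emission at 585 nm. Subdiploid (subG0/G1) particles were scored on a logarithmic scale, with debris gated out on FSC × SSC.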

[14] = system: HeLa; assay: Antiproliferative activity against human HeLa cells assessed as decrease in total cell population at 7.80 uM after 24 hrs; assay type: functional; parameters: scale not given: the % may be the effect or the level left; procedure, shortened: as §3
[15] = system: HeLa; assay: Induction of apoptosis in human HeLa cells at 7.80 uM after 24 hrs; assay type: functional; procedure, shortened: as §2
[16] = system: HeLa; assay: Antiproliferative activity against human HeLa cells assessed as decrease in total cell population at 7.80 uM after 48 hrs; assay type: functional; parameters: scale not given: the % may be the effect or the level left; procedure, shortened: as §3
[17] = system: HCT-116; assay: Antiproliferative activity against human HCT116 cells assessed as decrease in total cell population at 5.10 uM after 48 hrs; assay type: functional; parameters: scale not given: the % may be the effect or the level left; procedure, shortened: as §3
[18] = system: HCT-116; assay: Induction of DNA fragmentation in human HCT116 cells after 24 hrs; assay type: functional, cell-based; procedure, shortened: as §4
[19] = system: HCT-116; assay: Cell cycle arrest in human HCT116 cells assessed as accumulation at G0/G1 phase at 5.10 uM after 24 hrs; assay type: functional
Procedure, shortened: (§5)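 Adherent plus floating cells (5 · 10^5) collected 24 or 48 h after treatment, fixed in cold 70% ethanol at −20 °C overnight, washed in PBS. RNase A (100 µg/mL) and propidium iodide (20 µg/mL) in Vindelov's solution, 30 min at RT. Flow cytometry with 488 nm excitation, emission 585 ± 21 nm; % cells per cycle phase from DNA content histograms.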

[20] = system: HCT-116; assay: Induction of apoptosis in human HCT116 cells at 5.10 uM after 48 hrs; assay type: functional; procedure, shortened: as §2
[21] = system: HCT-116; assay: Cell cycle arrest in human HCT116 cells assessed as accumulation at G2/M phase at 5.10 uM after 24 hrs; assay type: functional; procedure, shortened: as §1
[22] = system: HCT-116; assay: Cell cycle arrest in human HCT116 cells assessed as accumulation at G0/G1 phase at 5.10 uM after 48 hrs; assay type: functional; procedure, shortened: as §5
[23] = system: HCT-116; assay: Cell cycle arrest in human HCT116 cells assessed as accumulation at S phase at 5.10 uM after 48 hrs; assay type: functional; procedure, shortened: as §1
[24] = system: HCT-116; assay: Cell cycle arrest in human HCT116 cells assessed as accumulation at S phase at 5.10 uM after 24 hrs; assay type: functional; procedure, shortened: as §1
[25] = system: HeLa; assay: Cell cycle arrest in human HeLa cells assessed as accumulation at G2/M phase at 7.80 uM after 48 hrs; assay type: functional; procedure, shortened: as §1
[26] = system: HCT-116; assay: Cytotoxicity against human HCT116 cells after 48 hrs by MTT assay; assay type: functional, cell-based; details: HCT-116, 48 h
[27] = system: HeLa; assay: Cell cycle arrest in human HeLa cells assessed as accumulation at G0/G1 phase at 7.80 uM after 24 hrs; assay type: functional; procedure, shortened: as §1
[28] = system: HCT-116; assay: Cytotoxicity against human HCT116 cells after 72 hrs by MTT assay; assay type: functional, cell-based; details: Homo sapiens, HCT-116, 72 h
[29] = system: DNA; assay: Binding affinity to calf thymus DNA at 50 uM by circular dichroism spectrophotometric titration; assay type: nucleic-acid assay; details: Bos taurus
[30] = system: HCT-116; assay: Antiproliferative activity against human HCT116 cells assessed as increase of floating cells in total cell population at 5.10 uM after 24 hrs; assay type: functional; procedure, shortened: as §3
[31] = system: HeLa; assay: Antiproliferative activity against human HeLa cells assessed as increase of floating cells in total cell population at 7.80 uM after 24 hrs; assay type: functional; procedure, shortened: as §3
[32] = system: HCT-116; assay: Antiproliferative activity against human HCT116 cells assessed as decrease in total cell population at 5.10 uM after 24 hrs; assay type: functional; parameters: scale not given: the % may be the effect or the level left; procedure, shortened: as §3

K [6]: 1.7 ×10⁵ /M
Activity [29]: Active
Structure (SMILES): CCCCCNC(=O)Nc1ccc2cc3ccc(NC(=O)NCCCCC)cc3nc2c1.Cl
Activity [1]: 13.54%
Activity [2]: 37.04%
Activity [3]: 17.38%
Activity [4]: 0.89%
IC50 [5]: 13.3 µM
Activity [7]: 88.58%
IC50 [8]: 7.78 µM
Activity [9]: 72.24%
Activity [10]: 10.67%
Activity [11]: 25.46%
Activity [12]: 3.62%
Activity [13]: Active
Activity [14]: 87.47%
Activity [15]: 1.33%
Activity [16]: 101.34%
Activity [17]: 21.22%
Activity [18]: Active
Activity [19]: 38.62%
Activity [20]: 11.33%
Activity [21]: 44.05%
Activity [22]: 40.8%
Activity [23]: 22.16%
Activity [24]: 17.34%
Activity [25]: 10.39%
IC50 [26]: 5.12 µM
Activity [27]: 61%
IC50 [28]: 3.48 µM
Activity [30]: 78.81%
Activity [31]: 3.86%
Activity [32]: 45.85%
